Compound activity as filed in PubChem BioAssay.
Rows were chosen to be rich in hits. Some 3.7% of all compounds tested hit in one or more screens of this group.
NPY Y1 blocker: NPY-Y1 receptor antagonists, primary screen, cell-based; Neuropeptide Y receptor type 1 (Homo sapiens), P25929; HEK293-CNG Y1 cells, membrane potential fluorescence; NPY at EC95, then isoproterenol; inhibition, % at 3.6 µM; actives 1% (n = 200,000); AID 1040, 2008;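 active = inhibition above the campaign mean inhibition of all tested compounds plus 3 SD, cut at about 20% in these data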;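 note: 0% = DMSO wells given NPY plus isoproterenol and 100% = isoproterenol alone without NPY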
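Material: HEK293 Y1/CNG channel cell line; also added: NPY (25 nM), isoproterenol (1 µM), Ro 20-1724 (25 µM); doses: one concentration, 3.6 µM, in 0.4% DMSO; schedule: compound incubation 1 h at room temperature, readout 45 min post-stimulation; technique: membrane potential fluorescence; measure: fluorescence ratio normalized to % inhibition between controls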
NPY1 pot ag: NPY-Y1 receptor potentiators or agonists, primary screen, cell-based; Neuropeptide Y receptor type 1 (Homo sapiens), P25929; NPY-Y1 expressing cells, potentiator/agonist activation; activation, % at 3.6 µM; actives 0.37% (n = 220,000); AID 1304, 2008; in the data active = activation above about 33%, passing the limit was not always enough;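 note: cells stimulated with NPY at EC10 then isoproterenol at EC100; 0% = low agonist plus stimulus and 100% = saturating agonist plus stimulus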
Furin inh: human furin inhibitors, primary screen, biochemical, fluorescence intensity. AID 463115, 2010. inhibition, % at 20 µM or 30 µM. P09958. actives 0.061% (n = 220,000). purified furin, fluorogenic substrate cleavage; in the data active = inhibition above about 25%
NPY-Y2 antag: NPY-Y2 receptor antagonists, primary screen, cell-based | Neuropeptide Y receptor type 2 (Homo sapiens), P49146 | NPY-Y2 expressing cells, antagonist mode | inhibition, % at 2.7 µM | actives 0.99% (n = 140,000) | AID 793, 2007; in the data active = inhibition above about 17%;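 note: 0% = vehicle with agonist challenge and 100% = reference antagonist with challenge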
NPY-Y2 PAM-ag: NPY-Y2 potentiators or agonists, primary screen, cell-based; actives 0.45% (n = 220,000); activation, % at 3.6 µM; AID 1359, 2008; cells expressing NPY-Y2, potentiator/agonist read-out; Neuropeptide Y receptor type 2 (Homo sapiens), P49146; in the data active = activation above about 27%;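 note: cells stimulated with NPY near EC25 plus isoproterenol at EC100; 0% = vehicle plus submaximal agonist and 100% = vehicle plus saturating agonist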
KCC2 mod: KCC2 cotransporter modulators, thallium flux, primary screen, cell-based, HEK293 KCC2, FluoZin-2 fluorescence, MLSMR. AID 1456, 2008. actives 2.2% (n = 190,000). KCC2 cells, thallium flux FluoZin-2 fluorescence. B-score of Tl+ flux slope (higher = more flux/activation; lower = inhibition) at 10 µM;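 active = thallium flux slope and its plate-corrected score both differing from the plate sample mean at a set confidence after two filtering rounds, in either direction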;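 note: slope of fluorescence scaled to starting intensity during 10 to 20 s after thallium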
KCC2 sec1: KCC2 modulators in sodium-free buffer, confirmation, cell-based, HEK293 KCC2, thallium flux, secondary assay. shares compounds with KCC2 mod. FluoZin2 fluorescence; stronger effect = higher value. normalised thallium flux (F/F0 slope) at 10 µM. actives 15% (n = 3,700). AID 1713, 2009;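 active = thallium flux slope above the same plate's solvent-only control mean plus 3 SD; inconclusive = the two replicate wells disagree; inactive = no significant difference from solvent-only control wells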
KCC2 bumet counter: thallium flux persisting under bumetanide in KCC2 cells, confirmation, counter-screen for KCC2 modulator project, cell-based, HEK293 KCC2, FluoZin2, secondary assay 3 | actives 49% (n = 3,700) | HEK293-KCC2 + bumetanide/ouabain; stronger effect = higher value | shares compounds with KCC2 mod | normalized thallium flux at 10 µM;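 active = thallium entry rate above the same plate's blocked-transporter control wells by more than 3 SD; inconclusive = the two repeat wells disagree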;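 note: raw slope of fluorescence over initial fluorescence between 10 and 20 s after thallium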
KCC2 secondary2: KCC2 modulators without ouabain present, confirmation, cell-based, HEK293 KCC2, thallium flux, FluoZin2, secondary assay 2; actives 23% (n = 3,700); AID 1715, 2009; thallium flux FluoZin2 fluorescence; actives lie on both sides; F/F0 rise rate, 10–20 s post-thallium; shares compounds with KCC2 mod; normalized thallium flux at 10 µM;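 active = thallium flux slope more than 3 SD above or below the plate's solvent-only control mean, mostly below; inconclusive = the two repeat wells disagreed; inactive = no significant shift from solvent-only controls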;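 note: raw slope with 0.1% DMSO as baseline and bumetanide as block control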
HEK counter1: thallium flux modulation in parental HEK cells, confirmation, counter-screen for KCC2 modulator project, cell-based, counterscreen 1 | shares compounds with KCC2 mod | HEK293 parental cells, thallium flux FluoZin2, ouabain; baseline-ratio fluorescence slope, 10–20 s after thallium | thallium flux rate (normalised fluorescence) at 10 µM | actives 46% (n = 3,700);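 active = thallium flux rate significantly above the same plate's solvent-only control wells, beyond their mean plus 3 SD; inconclusive = the two replicate wells gave conflicting results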
KCC2 ouabain: KCC2 inhibitors and activators, ouabain retest, confirmation, HEK-KCC2 cells | HEK293-KCC2, thallium flux FluoZin2 fluorescence; bidirectional: low = inhibitor, high = activator | actives 48% (n = 3,700) | raw Tl+ flux slope (below DMSO = inhibition, above = activation) at 10 µM | shares compounds with KCC2 mod;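 active = thallium flux slope beyond 3 SD from same-plate DMSO control mean in most replicates, usually higher, sometimes lower; inconclusive = repeat tests gave conflicting results; inactive = no significant difference from controls in most replicates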;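 note: slope of initial-normalized fluorescence between seconds 10 and 20 after thallium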
HEK293 Tl flux2: native HEK Tl+ uptake effects, second counter-screen – HEK cells, counterscreen 2, counter-screen for KCC2 modulator project, confirmation; HEK293 parental, thallium flux FluoZin-2 fluorescence slope; shares compounds with KCC2 mod; thallium flux slope at 10 µM; actives 33% (n = 3,700);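 active = thallium flux slope above the same plate's solvent-control mean plus 3 SD in both duplicate wells; inconclusive = duplicate wells that disagreed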;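 note: run without ouabain in cells lacking the KCC2 cotransporter; slope of fluorescence scaled to its starting value between 10 and 20 s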
The depositor's hits bear a star; ? = inconclusive; . = no result given.

SMILES	NPY Y1 blocker	NPY1 pot ag	Furin inh	NPY-Y2 antag	NPY-Y2 PAM-ag	KCC2 mod	KCC2 sec1	KCC2 bumet counter	KCC2 secondary2	HEK counter1	KCC2 ouabain	HEK293 Tl flux2
CCOC(=O)c1c(C(C)(C)C)oc2ccc(O)cc12	-8	29	-6	2	18	-6.2*	0.008	0.0063	0.035	0.0079	?	0.01
CC(C)NC(=O)c1onc(CSc2ccc(Cl)cc2)c1C(=O)NC(C)C	.	.	-11	.	.	2.4*	0.0066	0.0045	0.027	0.0072	0.017	0.01
CC(/C=N/n1c(-c2ccc(C)cc2)n[nH]c1=S)=C\c1ccco1	-1	10	-12	1	-6	1.4	.	.	.	.	.	.
Cc1cccc(-c2nc(CS(=O)CC(=O)N3CCc4ccccc4C3)c(C)o2)c1 (stereo unspecified)	6	-10	-31	4	-3	.	0.0074	0.0053	?	0.007	?	0.01
O=C(O)c1ccc(CSCc2c(F)cccc2Cl)o1	1	3	-20	3	2	0.26	.	.	.	.	.	.
Cc1ccc(S(=O)(=O)N2CCC(=O)N(C(COCc3ccccc3)Cc3ccccc3)CC2)cc1 (stereo unspecified)	-10	14	-4	-1	12	-5.9*	0.0091	0.0061	?	0.0072	0.015*	0.011
COc1ccc(Cl)cc1NC(=O)CC(C)=O	3	0	-18	-3	-2	7.3*	?	?	0.033	0.0081	0.023	0.011
O=C(Nc1ccc(Cl)cc1F)c1ccc(COc2c(F)c(F)c(F)c(F)c2F)o1	15	-21	-21	16	-20	.	.	.	.	.	.	.
COC(=O)c1sc(NC(=S)NC(=O)c2ccccc2F)nc1C	-1	-13	15	.	4	36*	0.0079	0.037*	?	0.033*	0.04*	0.022*
OC(c1cc(-c2ccc(Cl)cc2)nc2ccccc12)C1CCCCN1 (stereo unspecified)	.	35	-26	.	13	2.4	.	.	.	.	.	.
Cc1cccc(Cn2c(O)c(N=NC(=S)Nc3ccccc3F)c3ccccc32)c1	-1	3	-7	.	-21	6.8*	0.011	0.031*	0.037	?	?	0.011
COc1cccc2sc(Nc3nnc(-c4ccccc4Cl)o3)nc12	2	16	-21	5	3	80*	0.044*	0.13*	0.099*	?	0.1*	0.11*
CCc1ccc(NC(=O)CN(c2ccccc2)S(=O)(=O)N(C)C)cc1	9	2	-19	.	-14	-0.59	.	.	.	.	.	.
OCCNCCOc1ccccc1F	6	-24	-25	3	-4	2.1	.	.	.	.	.	.
CC(C)/C(=N\NS(=O)(=O)c1ccc(Br)cc1)c1cccs1	-7	3	-12	.	5	0.041	.	.	.	.	.	.
O=S1(=O)CCN2C(=N1)Sc1c2ccc2c1CCCC2	3	-14	0	1	-1	7.7*	0.0098	0.0053	0.033	0.0072	0.022	0.01
COc1ccc(CN(C(=O)c2cccs2)C(C(=O)NC2CCCCC2)c2ccc3ncccc3c2)cc1 (stereo unspecified)	5	-9	-3	2	0	-0.64	.	.	.	.	.	.
CCN=C(NCC)SC1CC(=O)N(c2ccc(F)cc2)C1=O (stereo unspecified)	5	-7	-7	.	-1	-0.018	.	.	.	.	.	.
O=C(NC(=S)Nc1ccc(CN2CCCCC2)cc1)c1cc2ccccc2o1	.	-63	-4	.	-46	13*	0.0067	0.017*	0.05*	0.031*	0.033*	0.032*
CCc1ccccc1NC(=S)NNC(=O)c1ccccc1Cl	10	-6	-26	.	-1	3.2*	0.017	0.012*	0.03	0.011*	0.019	0.014*
O=c1c(-c2cccc([N+](=O)[O-])c2)[n+]([O-])c2ccccc2n1O	.	-12	-7	.	-7	-0.48	.	.	.	.	.	.
CN(C)S(=O)(=O)c1cccc(-c2nnc3n2CCCCC3)c1	.	27	-30	.	4	-0.056	.	.	.	.	.	.
Cc1ccsc1/C=N/n1c(-c2ccncc2)n[nH]c1=S	-3	21	-25	-1	9	0.51	.	.	.	.	.	.
N=C1SC(c2ccccc2)C(=O)N1c1ncc(Cc2ccccc2Cl)s1 (stereo unspecified)	10	-11	-18	10	-14	5.8*	0.0071	0.02*	0.031	0.016*	?	0.02*
C=CCn1c(SCc2ccc(C(=O)O)cc2)nc2sc(C)c(C)c2c1=O	.	2	-15	.	-17	46*	0.021*	0.053*	?	0.035*	0.05*	0.014*
CCN(CC)C(=O)NC1CC(=O)N(c2ccc(OC)cc2)C1 (stereo unspecified)	0	-5	-13	1	5	-0.13	.	.	.	.	.	.
O=C(Nc1ccccc1C(=O)NC(Cc1ccccc1)C(=O)NC1CCCCC1)c1ccccc1 (stereo unspecified)	4	-25	-15	9	-5	-0.78	.	.	.	.	.	.
CCSc1ccccc1C(=O)NC1CCCCC1	2	-2	-23	.	-2	-0.98	.	.	.	.	.	.
CC(=O)NC(C)C(=O)OCC(=O)c1ccc(-c2ccccc2)cc1 (stereo unspecified)	1	-9	-17	.	-3	-4.1*	0.0072	0.0051	?	0.0079	0.018	0.012
